UPR CHOP act = apoptotic UPR (CHOP) activation; CHO-CHOP luciferase reporter, luminescence; percent of tunicamycin response over DMSO baseline; hit rate 0.34% among 330,000; AID 449763; activation, % at 10 µM;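 active = at 10 µM dose, activation of 40% or more, normalized to positive control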;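 note: 100% = tunicamycin at 10 µg/mL and 0% = DMSO alone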
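Evaluation: % reporter activation, DMSO baseline versus tunicamycin full activation; System: CHO-CHOP luciferase reporter cell line; Input: 500 cells/well; Incubation: 6 h compound treatment, 37 °C; Measured by: Steady-Glo luciferase luminescence; Dosing: one dose, 10 µM in 0.5% DMSO; Buffer or medium: F12 medium, 10% FBS; Benchmarks: positive tunicamycin 10 µg/mL, negative DMSO alone.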
A1 inh = inhibitors of the anti-apoptotic protein A1, read as caspase activation; MEF A1-2A-BIM cells, Caspase-Glo 3/7 luminescence, 3 h; percent of clofoctol response, vehicle zero; caspase activation, % (test concentration not listed); hit rate 0.066% among 330,000;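 active = over half of replicate activation scores above 10%, or exactly half above 10 with the replicate mean above 10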
XBP1 UPR activ = activators of adaptive arm of unfolded protein response (XBP1); CHO-XBP1 luciferase reporter, IRE1-XBP1 UPR activation, luminescence; percent of tunicamycin response, DMSO as zero; hit rate 0.33% among 330,000; AID 463104; activation, % at 20 µM;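 active = versus positive control, 20 µM dose yields 30% or more activation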;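 note: 100% = tunicamycin at 10 µg/mL and 0% = DMSO only wells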
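Material: CHO cell line with stable XBP1 luciferase reporter; schedule: 16-18 h cell attachment at 37 °C, then 6 h compound exposure; signal: glow luminescence from Steady-Glo reagent; medium: serum-containing F12 medium, 10% FBS; benchmarks: tunicamycin 10 µg/mL and vehicle-only wells; read-out: percent activation relative to tunicamycin reference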
CHOP inh = inhibitors of CHOP induction in ER stress response; AID 2732; inhibition, % at 10 µM; CHO-K1 CHOP-promoter luciferase, tunicamycin-induced, 15-18 h; hit rate 3.8% among 220,000;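 active = compounds that reduced the stress-induced luciferase reporter signal by more than about 70% of percent inhibition, limit read from the data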;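 note: 0% = tunicamycin plus vehicle and 100% = wells without tunicamycin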
The depositor's hits bear a star. The entries come from a sample that favours hits as a whole.

Screening Cc1ccc(C)c2c1[nH]c1ccc([N+](=O)[O-])cc12 returned UPR CHOP act 1, A1 inh -1, XBP1 UPR activ -3 and CHOP inh 82*.
Screening CC(C)Cn1c(CN(C)Cc2ccccc2)nc2c1c(=O)n(C)c(=O)n2C returned UPR CHOP act -2, A1 inh 0, XBP1 UPR activ -2 and CHOP inh 55.
O=C(NCCNC(=O)c1cc(OCC(F)(F)F)ccc1OCC(F)(F)F)Nc1ccc(OC(F)(F)F)cc1 was read as UPR CHOP act -3, A1 inh 0, XBP1 UPR activ 2 and CHOP inh 90*.
Screening c1ccc(OCCOCCN2CCN(C(c3ccccc3)c3ccccc3)CC2)cc1 returned UPR CHOP act 2, A1 inh 1, XBP1 UPR activ 2 and CHOP inh 73*.
Screening CCOC(=O)c1nn(-c2ccccc2C)c(=O)cc1OCC(=O)Nc1cccc(OC)c1 returned UPR CHOP act 0, A1 inh 0 and XBP1 UPR activ -2.
For CN(CC(=O)N(C)CC(=O)Nc1c(Cl)cccc1Cl)Cc1ccc(Br)s1 the results were UPR CHOP act 0, A1 inh 0 and XBP1 UPR activ -1.
CCN1C(=O)CS/C1=N\S(=O)(=O)c1ccc(Cl)cc1 was read as UPR CHOP act 0, A1 inh 1, XBP1 UPR activ -1 and CHOP inh 17.
For O=C(CCS(=O)(=O)c1ccccc1)NCc1ccccc1 the results were UPR CHOP act -1, A1 inh 0 and XBP1 UPR activ -2.
Screening O=C(Nc1ccc(S(=O)(=O)NC2CCCCC2)cc1)c1ccc(Br)o1 returned UPR CHOP act 0, A1 inh 0, XBP1 UPR activ -4 and CHOP inh 83*.
Screening COc1cc(OC)cc(C(=O)NNC(=O)c2ccccn2)c1 returned UPR CHOP act -2, A1 inh 1, XBP1 UPR activ 2 and CHOP inh 16.
For O=C(O)CCc1ccccc1OC(=O)c1ccccc1 the results were UPR CHOP act -1, A1 inh 1, XBP1 UPR activ 1 and CHOP inh -7.
Screening Oc1cccc(/C=N/Nc2cc(N3CCCC3)nc(N3CCCC3)n2)c1 returned UPR CHOP act 6, A1 inh 0, XBP1 UPR activ -1 and CHOP inh 79*.
For O=C(NC1CCCCC1)N1CCCc2ccccc21 the results were UPR CHOP act 0, A1 inh 0, XBP1 UPR activ -3 and CHOP inh 25.
For O=C(NCC(=O)N1CCCCC1)c1ccc2ccccc2c1 the results were UPR CHOP act 4, A1 inh 1 and XBP1 UPR activ 1.
`CCCCOCCCNc1ncnc2c1[nH]c1ccccc12` gave UPR CHOP act 8, A1 inh 0, XBP1 UPR activ 0 and CHOP inh 85*.
`CC(C)(C)NC(=O)NC(=O)CSc1ncc(C(F)(F)F)cc1Cl` gave UPR CHOP act 2, A1 inh 0, XBP1 UPR activ 0 and CHOP inh 74*.
`COc1ccc(OCCOC(=O)c2ccc(F)c(S(=O)(=O)N3CCOCC3)c2)cc1` gave UPR CHOP act 0, A1 inh 2 and XBP1 UPR activ -5.
Screening O=C(Nc1ccc(NC(=O)c2ccccc2O)cc1)Nc1ccc(F)cc1F returned UPR CHOP act 3, A1 inh 0, XBP1 UPR activ 7 and CHOP inh 71*.
`CC(NC(=O)Cn1cc2c(n1)CCCCC2)c1ccccc1` (stereo not drawn) gave UPR CHOP act 1, A1 inh -1, XBP1 UPR activ 1 and CHOP inh -4.
Screening Cc1ccc2nc(-c3ccc(NC(=O)CN4C(=O)c5ccccc5C4=O)cc3)sc2c1 returned UPR CHOP act 3, A1 inh 4, XBP1 UPR activ 10 and CHOP inh 26.
Screening CCCCCC(=O)N/N=C(\C)c1ccc(N2CCCCC2)cc1 returned UPR CHOP act 1, A1 inh -1, XBP1 UPR activ -1 and CHOP inh 76*.
Screening COc1ccc(OC)c(/C=N/N(C)c2ccccc2)c1 returned UPR CHOP act 5, A1 inh 0, XBP1 UPR activ 3 and CHOP inh 72*.
`CC(C)(C)c1cc(Cl)c(O)c(NC(=S)NC(=O)c2cccnc2)c1` gave UPR CHOP act 4, A1 inh 1, XBP1 UPR activ 6 and CHOP inh 73*.
`O=S(=O)(c1ccccc1)c1cnn2c(C(F)(F)F)cc(-c3ccc(F)cc3)nc12` gave UPR CHOP act 0, A1 inh -1, XBP1 UPR activ 2 and CHOP inh 71*.
Screening CCOC(=O)c1cnc(SCC(=O)Nc2sc(C)c(C)c2C#N)nc1N returned UPR CHOP act 2, A1 inh 0, XBP1 UPR activ 3 and CHOP inh 71*.
For CCCN1Cc2cccc(C(=O)Nc3ccc4c(c3)OCCO4)c2C1=O the results were UPR CHOP act -1, A1 inh 0, XBP1 UPR activ -1 and CHOP inh 78*.
Screening COc1cccc(COC(=O)C2CCN(S(=O)(=O)c3ccc(C)cc3C)CC2)c1OC returned UPR CHOP act -1, A1 inh 0 and XBP1 UPR activ -3.
CCc1ccc(N2CC(C(=O)N/N=C/c3cc([N+](=O)[O-])ccc3O)CC2=O)cc1 (stereo not drawn) was read as UPR CHOP act 0, A1 inh 0, XBP1 UPR activ -1 and CHOP inh 10.
Screening Cc1ccccc1-c1nc(P(=O)(c2ccccc2)c2ccccc2)c(N2CCOCC2)o1 returned UPR CHOP act 1, A1 inh 0, XBP1 UPR activ -1 and CHOP inh 11.
Screening COc1cc(CNc2nc(C)c([N+](=O)[O-])c(C)c2C#N)cc(OC)c1 returned UPR CHOP act -2, A1 inh 0, XBP1 UPR activ 3 and CHOP inh 71*.
For Clc1cccc(-c2ccnc3nc(-n4cccc4)nn23)c1 the results were UPR CHOP act -1, A1 inh 0, XBP1 UPR activ 1 and CHOP inh 76*.
Screening CC(C)N1CCN(c2ccc(S(=O)(=O)N3CCOCC3)cn2)CC1 returned UPR CHOP act 2, A1 inh -1 and XBP1 UPR activ -1.
`CCc1cccc(NC(=O)C2CCN(S(=O)(=O)c3ccc4c(c3)NC(=O)CO4)CC2)c1` gave UPR CHOP act 0, A1 inh 9.7* and XBP1 UPR activ -7.
`CC(NS(=O)(=O)/C=C/c1ccccc1)C(=O)O` (stereo not drawn) gave UPR CHOP act 2, A1 inh 0, XBP1 UPR activ 0 and CHOP inh 86*.
Screening OC(CNCc1ccc(Cl)cc1)(c1ccccc1)c1ccc(F)cc1 (stereo not drawn) returned UPR CHOP act -2, A1 inh 0, XBP1 UPR activ -1 and CHOP inh 75*.
`CCOc1ccc2[nH]c(=O)c(C(c3nnnn3C3CCCCC3)N3CCN(C)CC3)cc2c1` (stereo not drawn) gave UPR CHOP act 0, A1 inh 1, XBP1 UPR activ -2 and CHOP inh 1.

Assay outcomes as filed in PubChem.
